From paper PMC2583325 (Insect biochemistry and molecular biology, 2008)

Legend:
TSGP4 = molecular target: T1, TSGP4 (Ornithodoros kalahariensis, UniProt Q8I9T9); assay: isothermal titration calorimetry; format: binding
T1 sequence (Q8I9T9 21-176): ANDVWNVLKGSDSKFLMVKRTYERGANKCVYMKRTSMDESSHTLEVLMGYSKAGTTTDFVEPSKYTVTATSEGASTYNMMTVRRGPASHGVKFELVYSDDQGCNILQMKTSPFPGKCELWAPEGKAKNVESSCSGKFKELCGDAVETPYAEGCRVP
Outline: (§1)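 Recombinantly expressed tick salivary lipocalin, checked for quality, in isothermal titration calorimetry on a VP-ITC instrument. Protein at 2 µM titrated against 20 µM lipid-derived ligand (fatty acid, leukotrienes, thromboxane analogues, prostaglandin, PAF) unless otherwise indicated. Stoichiometry (N), KD, ΔH and TΔS fitted per titration; S.E.M. is deviation of the data from the fit.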

AM-33 = molecular target: T2, AM-33 (Argas monolakensis, UniProt Q09JW0); assay: isothermal titration calorimetry; format: binding
T2 sequence (Q09JW0 19-179): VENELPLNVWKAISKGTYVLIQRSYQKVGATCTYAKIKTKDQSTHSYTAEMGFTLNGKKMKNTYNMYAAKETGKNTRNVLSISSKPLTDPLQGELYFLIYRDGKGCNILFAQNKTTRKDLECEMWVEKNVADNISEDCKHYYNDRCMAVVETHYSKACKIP
Outline: as §1

Structure (SMILES)	Kd (TSGP4) [nM]	Kd (AM-33) [nM]
CCCCC/C=C\C/C=C\C/C=C\C/C=C\CCCC(=O)O [Arachidonic acid]	155 ± 43	613 ± 198
CCCCC/C=C\C[C@@H](O)/C=C/C=C/C=C\[C@@H](O)CCCC(=O)O [LTB4]	1000 ± 476	587 ± 286
CCCCC/C=C\C\C=C/C=C/C=C/[C@@H](SC[C@H](NC(=O)CC[C@H](N)C(=O)O)C(=O)NCC(=O)O)[C@@H](O)CCCC(=O)O [LTC4]	≤ 2	2.2 ± 0.4
CCCCC/C=C\C\C=C/C=C/C=C/[C@@H](SC[C@H](N)C(=O)NCC(=O)O)[C@@H](O)CCCC(=O)O [LTD4]	≤ 2	≤ 2
CCCCC/C=C\C\C=C/C=C/C=C/[C@@H](SC[C@H](N)C(=O)O)[C@@H](O)CCCC(=O)O [LTE4]	10.8 ± 2	68 ± 6.6
